DENV2 CPE = protects cells from dengue virus 2 cytopathic effect; DENV2-infected cells, cytopathic effect rescue, plate reader; 350,000 tested, 1.7% active; AID 651640; CPE inhibition, % at 9.99 µM; in the data active means CPE inhibition above about 20%, passing the limit was not always enough; inconclusive means no clear call, values can overlap the other calls; tested in BHK-21 cells;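 further: 0% = median of neutral control wells and 100% = median of positive control wells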
CAL PDZ FP-1 = inhibitors of human CAL PDZ peptide binding | inhibition, % at 20 µM | purified CAL PDZ, TMR-peptide fluorescence polarization, 1 h | 330,000 tested, 0.02% active | AID 504414;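 active means highest replicate inhibition of at least 40%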;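 further: plate controls were DMSO neutral control wells for no effect and unlabeled competitor peptide control wells for full effect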
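System: tagged CAL PDZ domain. Schedule: 1 h room-temperature incubation prior to read. Signal: fluorescence polarization (mP). Measure: percent inhibition from loss of millipolarization.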
S100A4 inh HTS = inhibitors of human S100A4 binding to myosin IIA peptide | inhibition, % at 10.7 µM | AID 652163 | P26447 | S100A4/TAMRA-MyoIIA peptide fluorescence polarization | 360,000 tested, 0.14% active;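 active means mean inhibition of at least 70% across replicates, with every replicate also reaching that level; inconclusive means mean inhibition reaches 70% but some replicates fall short; inactive means mean inhibition below 70%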
Target sequence (P26447 whole entry, looked up): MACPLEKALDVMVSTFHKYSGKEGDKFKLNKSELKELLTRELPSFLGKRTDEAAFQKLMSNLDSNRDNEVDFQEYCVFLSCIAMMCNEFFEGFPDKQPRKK
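Assay system: human S100A4 monomer with TAMRA-labelled myosin IIA peptide / Buffer or medium: Calcium-containing HEPES buffer, pH 7.2 / Reagent: TAMRA-labelled myosin IIA heavy-chain peptide probe, 5 nM / Compound: one dose per compound / Timing: polarization read 5 min after assay mix addition, stable 5–60 min / Benchmarks: neutral control DMSO, positive control TFP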
SIRT5 block = inhibitors of human sirtuin-5 desuccinylase; Q9NXA8; Purified SirT5, succinyl-peptide AMC, trypsin-coupled fluorescence; inhibition, % at 15 µM; 330,000 tested, 1.1% active; in the data active means inhibition above about 15%; inconclusive means no clear call, values can overlap the other calls
Target sequence (Q9NXA8 whole entry, looked up): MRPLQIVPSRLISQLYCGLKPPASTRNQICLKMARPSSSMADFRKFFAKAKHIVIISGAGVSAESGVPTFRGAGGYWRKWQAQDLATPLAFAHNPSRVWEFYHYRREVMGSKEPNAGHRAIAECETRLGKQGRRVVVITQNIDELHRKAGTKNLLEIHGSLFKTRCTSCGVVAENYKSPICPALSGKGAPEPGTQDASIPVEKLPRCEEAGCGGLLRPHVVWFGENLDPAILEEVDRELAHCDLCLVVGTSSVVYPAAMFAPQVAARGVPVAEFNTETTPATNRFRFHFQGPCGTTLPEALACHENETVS
CAL PDZ FP-2 = inhibitors of human CAL PDZ peptide binding. inhibition, % at 24.9 µM. 300,000 tested, 0.92% active. purified CAL PDZ, TMR-peptide fluorescence polarization, 1 h. AID 602252;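 active means mean inhibition of at least 30% with at least half of replicates also reaching 30%; inconclusive means no clear call, values can overlap the other calls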;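 further: 0% = DMSO neutral control and 100% = excess unlabeled competitor peptide PRC23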
ERAP1 inh = ERAP1 (human) enzyme inhibition | inhibition, % at 10.7 µM | AID 652197 | recombinant ERAP1, Leu-AMC fluorescence, 60 min | 340,000 tested, 0.15% active;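 active means mean replicate inhibition of at least 30%, or all replicates individually reaching that 30% level; inactive means mean below 30% and not every replicate reaching it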;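 further: 0% = neutral control wells and 100% = L-leucinethiol positive control wells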
Numbers without * were called inactive. Shown are actives, neighbours in structure and some others; about 2.9% of the full set was active somewhere.

Cc1ccc(CSc2nc3nc(C)cc(C)n3n2)cc1 was read as DENV2 CPE -9, CAL PDZ FP-1 0, S100A4 inh HTS 14, SIRT5 block -2, CAL PDZ FP-2 -3 and ERAP1 inh -3.
Screening CC(C)CCC(O)(c1ccccc1)C(CN1CCOCC1)c1ccccc1 (centres undefined) returned DENV2 CPE 30*, S100A4 inh HTS 4, SIRT5 block 1, CAL PDZ FP-2 1 and ERAP1 inh -2.
COc1ccc(C(C)C)cc1S(=O)(=O)NCC1CCCO1 (centres undefined) was read as DENV2 CPE 0, CAL PDZ FP-1 -1, S100A4 inh HTS -3, SIRT5 block 15*, CAL PDZ FP-2 1 and ERAP1 inh -2.
Screening C[C@@H]1CN([C@@H](C)CO)C(=O)c2cc(NC(=O)CCN3CCOCC3)ccc2O[C@H]1CN(C)S(=O)(=O)c1ccc(F)cc1 returned DENV2 CPE -5, S100A4 inh HTS 1 and ERAP1 inh 0.
`C[C@H](CO)N1C[C@H](C)[C@@H](CN(C)C(=O)Nc2cccc3ccccc23)Oc2c(cccc2N(C)C)C1=O` gave DENV2 CPE 21*, S100A4 inh HTS -9, SIRT5 block -1 and ERAP1 inh 6.
Screening O=C1OCCOC2CCCc3oc(C4=CCCCC4)c1c32 (centres undefined) returned DENV2 CPE inconclusive, S100A4 inh HTS -6, SIRT5 block 33* and ERAP1 inh -5.
`COc1ccc(COCC23N=C4SCc5ccccc5CN4[C@H](c4ccccc4O2)[C@H]3COC(=O)c2ccccc2)cc1` gave DENV2 CPE 32*, S100A4 inh HTS 8, SIRT5 block -1 and ERAP1 inh 4.
`C[C@H]1CN([C@@H](C)CO)C(=O)c2cc(C#CCN(C)C)cnc2O[C@@H]1CN(C)C(=O)Nc1cccc(F)c1` gave DENV2 CPE -8, S100A4 inh HTS -7, SIRT5 block -1 and ERAP1 inh 3.
`CCOc1cc(/C=N/Nc2ccc(S(=O)(=O)Nc3ccccc3C(=O)O)cc2[N+](=O)[O-])cc(Cl)c1O` gave DENV2 CPE -11, S100A4 inh HTS -13 and ERAP1 inh -61.
Screening C[C@H]1CN([C@@H](C)CO)C(=O)Cc2cc(NC(=O)Nc3ccc4c(c3)OCO4)ccc2O[C@@H]1CN(C)C(=O)Nc1ccc(C(F)(F)F)cc1 returned DENV2 CPE -5, S100A4 inh HTS -6, SIRT5 block 9 and ERAP1 inh 6.
`O=C(Nc1cccc(Br)c1)c1ccc(CSc2ccccc2)cc1` gave DENV2 CPE 0, CAL PDZ FP-1 -2, S100A4 inh HTS 15, SIRT5 block 24*, CAL PDZ FP-2 -2 and ERAP1 inh 2.
Screening CCCN(C(=O)C(NC(=O)c1ccccc1)C(C)C)c1c(N)n(Cc2ccccc2)c(=O)[nH]c1=O (centres undefined) returned DENV2 CPE -10, CAL PDZ FP-1 -1, S100A4 inh HTS 8, SIRT5 block -1, CAL PDZ FP-2 -3 and ERAP1 inh 5.
Screening CCNC(=O)[C@@H]1[C@@H](CO)[C@@H]2Cn3c(ccc(C4=CCCC4)c3=O)[C@@H]2N1CC1CC1 returned DENV2 CPE -6, S100A4 inh HTS 5, SIRT5 block -1 and ERAP1 inh -2.
Screening O=S(=O)(NCc1ccc2c(c1)OCO2)c1ccc(F)c(F)c1 returned DENV2 CPE -2, CAL PDZ FP-1 0, S100A4 inh HTS 8, SIRT5 block 3 and ERAP1 inh -6.
`CCCC(=O)Nc1ccc2c(c1)OC[C@@H](C)N(CCC)C[C@@H](C)[C@@H](OC)CN(C)C2=O` gave DENV2 CPE 8, S100A4 inh HTS -8, SIRT5 block -4 and ERAP1 inh -3.
Screening CN1CCN(C(=O)C[C@@H]2C[C@@H]3c4cc(NC(=O)Nc5ccccc5)ccc4O[C@@H]3[C@H](CO)O2)CC1 returned DENV2 CPE -1.
For Cn1ccc2c(-c3ccc(C(=O)O)cc3)cc3c(c21)C1CCC3C1 (centres undefined) the results were DENV2 CPE 0, S100A4 inh HTS 3 and ERAP1 inh 8.
C[C@H](CO)N1C[C@H](C)[C@H](CN(C)C(=O)Nc2ccc(F)cc2)OCCCC[C@H](C)Oc2ccc(NC(=O)CCCN(C)C)cc2C1=O was read as DENV2 CPE -1, S100A4 inh HTS 0, SIRT5 block -4 and ERAP1 inh 1.
`Cc1cccc(S(=O)(=O)N(C)C[C@@H]2OCc3ccccc3-c3c(n(C)c4ccccc34)C(=O)N([C@H](C)CO)C[C@@H]2C)c1` gave DENV2 CPE -6, S100A4 inh HTS -11, SIRT5 block 20* and ERAP1 inh 1.
Cc1occc1C(=O)N1CCCC(N2CCN(c3ccccc3F)CC2)C1 (centres undefined) was read as DENV2 CPE 26*, CAL PDZ FP-1 -4, S100A4 inh HTS 3, SIRT5 block -3, CAL PDZ FP-2 -1 and ERAP1 inh -2.
`CC(C)CC#Cc1ccc2c(c1)O[C@@H](CN(C)C(=O)Nc1ccccc1)[C@@H](C)CN([C@H](C)CO)S2(=O)=O` gave DENV2 CPE -3, S100A4 inh HTS 117*, SIRT5 block 4 and ERAP1 inh -2.
Screening COc1ccc(CN2CCC(=O)N([C@H](CO)c3ccccc3)CC2)cc1 returned DENV2 CPE 26*, CAL PDZ FP-1 0, S100A4 inh HTS -6, SIRT5 block -5, CAL PDZ FP-2 -2 and ERAP1 inh -1.
COCC(=O)Nc1ccc2c(c1)C(=O)N(C)[C@@H]1CC[C@@H](CC(=O)Nc3cn(C)nc3C)O[C@H]1CO2 was read as DENV2 CPE -8.
`CN(CC(=O)Nc1ccc(F)cc1)C(=O)c1cn(-c2ccccc2)nc1-c1cccs1` gave DENV2 CPE -2, CAL PDZ FP-1 -1, S100A4 inh HTS -3, SIRT5 block -1, CAL PDZ FP-2 31* and ERAP1 inh 0.
CO[C@@H]1CN(C)C(=O)c2ccc(NC(=O)C3CCOCC3)cc2OC[C@H](C)N(CC2CC2)C[C@@H]1C was read as DENV2 CPE 8, S100A4 inh HTS 4, SIRT5 block -1 and ERAP1 inh 3.
`C[C@@H]1CN([C@@H](C)CO)C(=O)c2cc(NC(=O)CCCN(C)C)ccc2O[C@@H](C)CCCCO[C@@H]1CN(C)S(=O)(=O)c1ccc(F)cc1` gave DENV2 CPE 44*, S100A4 inh HTS 2, SIRT5 block -1 and ERAP1 inh 1.
`Cc1cc(NC(=O)CSCC(=O)Nc2nc3ccccc3s2)no1` gave DENV2 CPE 45*, CAL PDZ FP-1 -1, S100A4 inh HTS 3, SIRT5 block -2, CAL PDZ FP-2 -3 and ERAP1 inh -3.
